PP5 primary: PP5 phosphatase inhibitors, primary screen, biochemical, fluorescence | Serine/threonine-protein phosphatase 5 (Homo sapiens), P53041 | purified PP5c, OMFP substrate fluorescence | inhibition, % at 6.7 µM | hit rate 0.18% among 320,000;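 active = inhibition above the campaign's mean inhibition across all tested compounds plus 3 SD, cut at about 9.5% in these data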;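 note: 0% = DMSO only and 100% = 100 µM cantharidin control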
NR2E3 ag-1: NR2E3 agonists in two-hybrid cells, primary screen, cell-based, luminescence, CHO-S, Gal4-NCOR/VP16-NR2E3; inhibition of corepressor binding, % at 3.98 µM; hit rate 0.35% among 360,000; Photoreceptor-specific nuclear receptor (Homo sapiens), Q9Y5X4; AID 602229, 2012; luciferase;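 active = inhibition above the mean of all tested compounds plus 3 SD, cut at about 70% in these data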;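 note: 0% = DMSO with NR2E3 transfected cells and 100% = cells lacking NR2E3 construct; higher means lower luciferase signal from less NR2E3 corepressor binding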
PP1 counter: PP1-alpha phosphatase inhibitors, primary screen, counter-screen for PP5 inhibitor project, biochemical, fluorescence, OMFP substrate, single point; Serine/threonine-protein phosphatase PP1-alpha catalytic subunit (Homo sapiens), P62136; purified PP1alpha; inhibition, % at 6.7 µM; hit rate 0.9% among 320,000; AID 2235, 2010;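 active = inhibition above the mean inhibition of all tested compounds plus 3 SD, computed separately for each screening campaign, cut at about 15% in these data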
NR2E3 ag-2: inhibitors of NR2E3-RetCOR corepressor binding, primary screen, NR2E3 agonist project, biochemical, TR-FRET, GST-NR2E3, biotin-RetCOR | inhibition of corepressor binding, % at 4.78 µM | Photoreceptor-specific nuclear receptor (Homo sapiens), Q9Y5X4 | hit rate 0.12% among 320,000 | 1536-well;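 active = percent inhibition above the cutoff of mean plus 3 SD of all tested compounds, set per screening campaign, cut at about 20% in these data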;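 note: 0% = DMSO wells and 100% = biotin wells as full block of FRET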
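Material: NR2E3–RetCOR corepressor complex / Incubation: Compound–protein incubation for 5 h at 4 °C / Dosing: compound at 4.8 µM, single dose / Detection: time-resolved FRET / Benchmarks: high control biotin, low control 0.6% DMSO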
PP5 inh confirm: PP5 phosphatase inhibitors, confirmation, biochemical, fluorescence, human; hit rate 22% among 460; AID 2331, 2010; inhibition, % at 6.7 µM; Purified PP5, fluorogenic phosphatase substrate; shares compounds with PP5 primary; in the data active = inhibition above about 9.5%
PP1 inh counter: PP1 phosphatase inhibitors, counter-screen for PP5 inhibitor project, biochemical, fluorescence, triplicate | inhibition, % at 6.7 µM | shares compounds with PP5 primary | hit rate 4% among 460 | PP1 enzyme, fluorescent phosphatase substrate | AID 2355, 2010; in the data active = inhibition above about 16%
PP1 confirm: PP1 phosphatase inhibitors, confirmation, biochemical, fluorescence, OMFP substrate, triplicate; shares compounds with PP1 counter; purified PP1alpha; inhibition, % at 6.7 µM; hit rate 52% among 1,900; AID 2358, 2010;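 active = mean PP1 inhibition above a set limit taken from the earlier primary screen, cut at about 15% in these data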
PP5 inh counter: PP5 phosphatase inhibition by PP1 hits, confirmation, counter-screen for PP1 inhibitor project, biochemical, fluorescence, triplicate. purified PP5c, OMFP fluorescence. inhibition, % at 6.7 µM. shares compounds with PP1 counter. AID 2360, 2010. hit rate 4% among 1,900;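 active = mean PP5 inhibition over triplicate wells above about 9.5% taken from the earlier PP1 screen, limit read from the data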
NR2E3 ag confirm-1: NR2E3 agonists, confirmation, biochemical, TR-FRET; AID 2379, 2010; shares compounds with NR2E3 ag-2; activation (reported as inhibition), % at 3.98 µM; hit rate 39% among 360; cell-free NR2E3 corepressor release, 5 h; in the data active = activation above about 20%
PPARg-NCOR2 ag: agonists of PPARg-NCOR2 corepressor interaction, counter-screen for NR2E3 agonist project, biochemical, TR-FRET; TR-FRET PPARg-NCOR2 coregulator interaction; hit rate 45% among 360; shares compounds with NR2E3 ag-2; inhibition, % at 3.98 µM; in the data active = inhibition above about 20%;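 note: 0% = DMSO vehicle and 100% = wells without protein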
NR2E3 ag confirm-2: NR2E3 agonist confirmation in cells, cell-based, luminescence, CHO-S two-hybrid. inhibition, % at 3.98 µM. hit rate 51% among 2,300. shares compounds with NR2E3 ag-1. CHO-S mammalian two-hybrid NR2E3-NCOR, luciferase luminescence;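 active = average inhibition above a cutoff equal to the mean inhibition of all tested compounds plus one SD, cut at about 70% in these data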;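 note: 0% = DMSO in NR2E3 cells and 100% = DMSO in cells lacking NR2E3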
VP16 counter: GAL4-VP16 reporter modulators, confirmation, counter-screen for NR2E3 agonist project, cell-based, luminescence, CHO-S, high throughput; shares compounds with NR2E3 ag-1; CHO-S GAL4-VP16 luciferase reporter; hit rate 29% among 2,300; inhibition, % at 3.98 µM;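 active = mean inhibition above a cutoff equal to the average over all tested compounds plus one standard deviation, cut at about 70% in these data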;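 note: luciferase from a UAS reporter driven by GAL4-VP16 transactivation; 0% = DMSO with VP16-transfected cells and 100% = DMSO with cells lacking VP16; higher means less reporter light so more repression of VP16 activity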
The depositor's hits bear a star; nt = not tested or not shown. Sampled rows, rich in hits. Any-hit rate of the full collection: about 1.3%.

SMILES | PP5 primary | NR2E3 ag-1 | PP1 counter | NR2E3 ag-2 | PP5 inh confirm | PP1 inh counter | others
O=C1N[C@H](Cc2ccccc2)COC(=O)[C@H](Cc2ccc(F)cc2)CC/C=C/C[C@H]1CC(=O)N(CCO)Cc1ccccc1 | nt | 55.5 | nt | nt | nt | nt | NR2E3 ag confirm-2=68.7;VP16 counter=-1.5
CSc1ccc(CN(C)C(=O)c2ccc(S(=O)(=O)Nc3ccccc3)cc2)cc1 | 1.5 | 50.9 | 3.1 | -3.4 | nt | nt | NR2E3 ag confirm-2=-4.8;VP16 counter=12.6
O=C(N/N=C/c1ccc(O)cc1)c1ccc(COc2cc(Cl)ccc2Cl)o1 | 2.3 | 53.7 | 6.7 | 1.7 | nt | nt | NR2E3 ag confirm-2=41.7;VP16 counter=-16.7
OC(Cc1ccccc1Br)c1ncc(-c2cccc(C(F)(F)F)c2)[nH]1 (centres undefined) | nt | 6.5 | nt | nt | nt | nt
O=C(O)c1ccc(S(=O)(=O)/N=C2\C=C(Nc3ccccc3F)C(=O)c3ccccc32)cc1 | 9.6* | 104.4* | 5.9 | 8.7 | 42.5* | 11.7 | NR2E3 ag confirm-2=100.4*;VP16 counter=46.8
Cc1ccccc1NC1=C/C(=N\S(=O)(=O)c2cccs2)c2ccccc2C1=O | 14.8* | 54.7 | 2.1 | 5.2 | 51.2* | 3.9 | NR2E3 ag confirm-2=99.6*;VP16 counter=99.1*
COc1ccc(CCn2c(C)nc3ccccc3c2=O)cc1OC | 0.8 | 4.1 | -0.4 | -2.8 | nt | nt
CCC(C(=O)NC(C)(C)C)N(Cc1ccco1)C(=O)CNS(=O)(=O)c1ccc(OC)cc1 (centres undefined) | 0.1 | -46.8 | -1.0 | -0.4 | nt | nt
Cc1cc(/C=N/n2cnnc2)c(C)n1-c1ccc(OCc2ccc(F)cc2)cc1 | 2.3 | 48.2 | 19.1* | 1.4 | nt | nt | PP1 confirm=10.0;PP5 inh counter=1.2;NR2E3 ag confirm-2=96.4*;VP16 counter=84.8*
COCCn1c(N)c(C(=O)NCC2CCCO2)c2nc3ccccc3nc21 (centres undefined) | 13.4* | -6.7 | 4.1 | 35.6* | 15.1* | -3.6 | NR2E3 ag confirm-1=-2.6;PPARg-NCOR2 ag=6.4
COc1ccc(OC)c2sc(N(CCN(C)C)C(=O)c3cc(Cl)sc3Cl)nc12 | 10.5* | -2.5 | -0.1 | -2.0 | -0.5 | -0.1
COc1cc(/C=C2/C(=O)N(c3ccc([N+](=O)[O-])cc3)N=C2N2CCOCC2)ccc1O | 16.0* | 1.5 | -1.5 | 29.3* | 2.0 | -2.3 | NR2E3 ag confirm-1=-4.7;PPARg-NCOR2 ag=47.5*
COc1cnc(-c2ccccn2)nc1Oc1c(C)cccc1C | 1.1 | 57.3 | 18.8* | -0.2 | nt | nt | PP1 confirm=25.2*;PP5 inh counter=-1.7;NR2E3 ag confirm-2=28.1;VP16 counter=-5.9
CC(=O)c1c(C)[nH]c(C(=O)OCc2cccc(C)c2)c1C | 1.6 | 47.8 | -4.6 | 1.5 | nt | nt | NR2E3 ag confirm-2=27.7;VP16 counter=1.2
CCC(C)C(=O)OC1CCC=C2C=CC(C)C(CCC3CC(O)CC(=O)O3)C21 (centres undefined) | nt | 36.5 | nt | nt | nt | nt
CCCc1ccc(S(=O)(=O)N2CCN(C(C)C(=O)NCc3ccc(OC)cc3)CC2)cc1 (centres undefined) | 1.2 | 49.1 | -1.7 | 0.7 | nt | nt | NR2E3 ag confirm-2=27.1;VP16 counter=31.9
CCOC(=O)C1(C)C=C(Nc2ccc(OCC)cc2)C(=O)N1c1ccccc1 (centres undefined) | 4.0 | -23.2 | -3.5 | 1.9 | nt | nt
Cc1cc(Br)ccc1NC(=O)C1C2CCC(O2)C1C(=O)O (centres undefined) | 62.6* | 0.1 | 54.8* | 6.1 | nt | nt | PP1 confirm=9.3;PP5 inh counter=16.3*
Nc1ncc(Br)cc1S(=O)(=O)Nc1cc(C(F)(F)F)cc(C(F)(F)F)c1 | 9.6* | 108.6* | 7.8 | -0.1 | 5.1 | 11.9 | NR2E3 ag confirm-2=100.6*;VP16 counter=89.9*
CC(=O)C1=C(c2ccc(Br)cc2)C(=O)c2ccccc2C1=O | 11.1* | 103.4* | 7.7 | -1.1 | 10.4* | 4.7 | NR2E3 ag confirm-2=98.6*;VP16 counter=92.3*
Cc1cc(C)c(S(=O)(=O)/N=C2/C=C(Sc3ncn[nH]3)C(=O)c3ccccc32)cc1C | 11.4* | 101.6* | -0.1 | 9.1 | 32.4* | 11.8 | NR2E3 ag confirm-2=48.9;VP16 counter=-12.0
COc1ccc(Cl)cc1Cn1c(C)c(C(=O)NCc2cccc([N+](=O)[O-])c2)sc1=O | nt | 54.3 | nt | nt | nt | nt | NR2E3 ag confirm-2=24.0;VP16 counter=4.8
CCOc1ccc(C(=O)O/N=C(\N)c2ccccn2)cc1 | nt | 52.2 | nt | nt | nt | nt | NR2E3 ag confirm-2=-58.1;VP16 counter=-125.7
Cc1ccc(N/N=C(\C#N)C(=O)c2ccsc2)cc1 | -0.6 | -26.6 | -0.8 | -1.7 | nt | nt
N#Cc1c(NC(=O)c2ccc(Br)o2)n(-c2ccccc2)c2nc3ccccc3nc12 | 11.5* | 2.3 | 9.3 | 24.1* | 32.9* | 16.3* | NR2E3 ag confirm-1=37.8*;PPARg-NCOR2 ag=53.9*
SMILES | PP5 primary | NR2E3 ag-1 | PP1 counter | NR2E3 ag-2 | PP5 inh confirm | PP1 inh counter | others
Cc1ccc(CNC(=O)c2ccc(C#CC(C)(C)O)s2)cc1 | 9.6* | -29.0 | 0.7 | 2.3 | -2.7 | -1.9
COC(=O)[C@]12CCCCC=C1N(Cc1ccc(Cl)cc1Cl)C(=O)[C@H](CC(=O)N1CCC(c3ccccc3)CC1)C2 | nt | 0.6 | nt | nt | nt | nt
CC(=O)c1cccc(NS(=O)(=O)c2ccc3c(c2)oc(=O)n3C)c1 | 4.0 | 4.7 | -1.1 | -1.5 | nt | nt
O=C(CSc1nnc(-c2cccs2)o1)NCC1CN(Cc2ccccc2)CCO1 (centres undefined) | 19.2* | 9.1 | -1.4 | 0.9 | -3.6 | -6.0
COc1ccc(/C=C/C(=O)c2nc3ccccc3n2CC(=O)c2ccc(OC)cc2)cc1 | 3.3 | -7.8 | 8.7 | 1.0 | nt | nt
O=C(C[n+]1cc(-c2ccc(F)cc2)n2c1CCC2)Nc1nc(-c2ccccc2)cs1 | 0.8 | -17.2 | 8.5 | 1.0 | nt | nt
CC(Sc1nnc(Nc2ccccc2)s1)C(=O)Nc1nc(-c2ccccc2)cs1 (centres undefined) | -0.4 | -13.3 | 1.4 | 0.2 | nt | nt

Compound activity (PubChem BioAssay)
